pIC50: −log10 of the molar value. One block for each compound: values may come before it. Calls of active or inactive are those of the source. No cut-off for these calls is given here.
How the values were obtained:
[1] = molecular target: RAC-alpha serine/threonine-protein kinase (Homo sapiens) (UniProt P31749); assay: Induction of AKT phosphorylation at S473 residue in human NCI-H460 cells at 5 nmol/L measured after 8 hrs by MSD assay; format: cell-based; conditions: filed as activator
In short: (§1)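 Lung cancer cells were seeded at 5 × 10⁴ per well, and carboplatin or gemcitabine was added 24 h after plating. Phospho-Akt induction was then measured.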

[2] = Toxicity in human NCI-H460 cells xenografted CD1 nude mouse assessed as body weight loss at 100 mg/kg, iv administered once a week for 2 weeks measured on day 14 to 16; format: organism-based; conditions: in vivo, 336 h, time 14-16 day
In short: (§2)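 Mice with s.c. NCI-H460 xenografts (50% Matrigel/50% PBS, left flank), randomized at mean 0.2 cm³, n=5/group, treatment started 8 d after implant. Gemcitabine 100 mg/kg i.v. in saline on days 0 and 7; vehicle-only controls. Body weight and physical signs monitored throughout.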

[3] = Toxicity in human NCI-H460 cells xenografted CD1 nude mouse assessed as body weight loss at 100 mg/kg, iv administered once a week for 2 weeks measured during compound dosing relative to control; format: organism-based; conditions: in vivo, 336 h; in short: as §2
[4] = molecular target: RAC-alpha serine/threonine-protein kinase (Homo sapiens) (UniProt P31749); assay: Induction of AKT phosphorylation at S473 residue in human NCI-H1703 cells at 0.7 nmol/L measured after 8 hrs by MSD assay; format: cell-based; conditions: filed as activator; in short: as §1
[5] = molecular target: RAC-alpha serine/threonine-protein kinase (Homo sapiens) (UniProt P31749); assay: Induction of AKT phosphorylation at S473 residue in human UMC-11 cells at 10 umol/L measured after 4 to 24 hrs by MSD assay; format: cell-based; conditions: dose 10.0 µmol/L, time 4-24 hrs
[6] = molecular target: RAC-alpha serine/threonine-protein kinase (Homo sapiens) (UniProt P31749); assay: Induction of AKT phosphorylation at S473 residue in human NCI-H1993 cells at 28 nmol/L measured after 8 hrs by MSD assay; format: cell-based; conditions: filed as activator; in short: as §1
[7] = molecular target: RAC-alpha serine/threonine-protein kinase (Homo sapiens) (UniProt P31749); assay: Induction of AKT phosphorylation at S473 residue in human NCI-H661 cells at 10 nmol/L measured after 8 hrs by MSD assay; format: cell-based; conditions: filed as activator; in short: as §1
[8] = molecular target: RAC-alpha serine/threonine-protein kinase (Homo sapiens) (UniProt P31749); assay: Induction of AKT phosphorylation at S473 residue in human NCI-H441cells at 5 nmol/L measured after 4 to 24 hrs by MSD assay; format: cell-based; conditions: NCI-H441, time 4-24 hrs; in short: as §1
[9] = Toxicity in human PC-3 cells xenografted CD1 nude mouse assessed as body weight loss at 5 mg/kg, iv measured on day 15 relative to control; format: organism-based; conditions: in vivo, 360 h, time 15 day
In short: (§3)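 Male CD1-nude mice with s.c. PC-3 tumours (50% Matrigel/50% PBS, left flank), randomized at mean 0.2 cm³, n=5/group, treated from 25 d post-implant. Body weight monitored versus vehicle-only controls.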

[10] = tested on: PC-3; assay: Antitumor activity against human PC-3 cells xenografted in CD1 nude mouse assessed as reduction in tumor volume at 5 mg/kg, iv by caliper method; format: functional, organism-based
In short: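 Male CD1-nude mice received s.c. PC-3 cells and were treated from day 25 after implant, at 0.2 cm³, n = 5. Docetaxel (0.73% ethanol in saline) was given at 5 mg/kg i.v. on day 0. MK-2206 (30% Captisol) was given at 120 mg/kg po on days 1, 3, 5, 8, 10, 12. Caliper volume twice weekly.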

[11] = Toxicity in human PC-3 cells xenografted CD1 nude mouse assessed as body weight loss at 5 mg/kg, iv relative to control; format: organism-based; conditions: in vivo; in short: as §3
[12] = tested on: SK-OV-3; assay: Antiproliferative activity against human SK-OV-3 cells assessed as reduction in cell proliferation measured after 72 hrs by celltiter-glo assay; format: functional, cell-based; conditions: SK-OV-3, 72 h
In short: (§4)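 Cells in RPMI 1640 with 10% heat-inactivated FBS at 37°C and 5% CO₂ were seeded at 2 to 3 × 10³ per well. […] Growth was read as cellular ATP by CellTiter-Glo.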

[13] = tested on: SK-OV-3; assay: Antitumor activity against human SK-OV-3 cells xenografted in CB17/icr SCID mouse assessed as tumor growth inhibition at 100 mg/kg, po administered 5 days per week for 2 weeks and measured twice a week during compound dosing by caliper method; format: functional, organism-based
In short: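 SK-OV-3 cells were implanted s.c. into female C.B-17/ICR-scid mice, which were randomized at 0.13 cm³, n = 5. Lapatinib (water) was given at 100 mg/kg po on days 0–4 and 7–11. MK-2206 (30% Captisol) was given at 60 or 120 mg/kg po on days 0, 2, 4, 7, 9, 11. Tumor volume by calipers twice weekly.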

[14] = molecular target: RAC-alpha serine/threonine-protein kinase (Homo sapiens) (UniProt P31749); assay: Inhibition of AKT phosphorylation at S473 residue in human HCC70 cells at 10 umol/L measured up to 24 hrs by Western blot analysis; format: cell-based; conditions: dose 10.0 µmol/L
In short: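 HCC70 cells at ~70% confluence were exposed to 10 µmol/L lapatinib, 1 µmol/L MK-2206, or both, for 0, 3, 6, 12 or 24 h. Lysates were prepared in Triton X-100/Tris buffer (pH 7.5) with protease and phosphatase inhibitors. Immunoblots after SDS-PAGE and nitrocellulose transfer were probed for pAkt and pS6.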

[15] = tested on: NCI-N87; assay: Antiproliferative activity against human NCI-N87 cells assessed as reduction in cell proliferation measured after 72 hrs by celltiter-glo assay; format: functional, cell-based; conditions: NCI-N87, 72 h; in short: as §4
[16] = tested on: HCC70; assay: Antiproliferative activity against human HCC70 cells assessed as reduction in cell proliferation measured after 72 hrs by celltiter-glo assay; format: functional, cell-based; conditions: HCC70, 72 h; in short: as §4
[17] = tested on: HCC1954; assay: Antiproliferative activity against human HCC1954 cells assessed as reduction in cell proliferation measured after 72 hrs by celltiter-glo assay; format: functional, cell-based; conditions: HCC1954, 72 h; in short: as §4
[18] = tested on: MDA-MB-468; assay: Antiproliferative activity against human MDA-MB-468 cells assessed as reduction in cell proliferation measured after 72 hrs by celltiter-glo assay; format: functional, cell-based; conditions: MDA-MB-468, 72 h; in short: as §4
[19] = tested on: HCC70; assay: Induction of apoptosis in human HCC70 cells assessed as increase in caspase-3/7 activity at 10 umol/L measured after 48 hrs by caspase-glo 3/7 assay relative to control; format: functional; conditions: dose 10 µmol/L
In short: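 HCC70 breast cells were treated for 48 h with MK-2206 (0, 0.03, 0.3, 3 µmol/L), with or without lapatinib (0, 1, 3, 5, 10 µmol/L). Caspase-3/7 activity was read by Caspase-Glo 3/7 luminescence and expressed as fold induction over DMSO-treated control. The experiment was run twice.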

[20] = tested on: SK-BR-3; assay: Antiproliferative activity against human SK-BR-3 cells assessed as reduction in cell proliferation measured after 72 hrs by celltiter-glo assay; format: functional, cell-based; conditions: SK-BR-3, 72 h; in short: as §4
[21] = tested on: Mus musculus; assay: In vivo inhibition of EGFR in human NCI-H292 cells xenografted mouse assessed as reduction in AKT phosphorylation at S473 residue at 50 mg/kg, po administered as single dose measured after 14 hrs by Western blot analysis; format: functional, organism-based
[22] = tested on: NCI-H292; assay: Antiproliferative activity against human NCI-H292 cells assessed as reduction in cell proliferation measured after 72 hrs by celltiter-glo assay; format: functional, cell-based; conditions: NCI-H292, 72 h; in short: as §4
[23] = tested on: HCC827; assay: Antiproliferative activity against human HCC827 cells assessed as reduction in cell proliferation measured after 72 hrs by celltiter-glo assay; format: functional, cell-based; conditions: HCC827, 72 h; in short: as §4
[24] = Toxicity in human NCI-H292 cells xenografted CD-1 mouse assessed as death at 50 mg/kg, po administered once daily for 5 days per week for 2 weeks and measured during compound dosing; format: organism-based; conditions: in vivo, 336 h
In short: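 NCI-H292 cells in 50% Matrigel/PBS injected s.c. into flank of female CD1-nude mice; dosing began after 2 wk at mean tumour 0.2 cm³, n = 5/group. […] Body weight and signs monitored; treatment ended day 16.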

[25] = tested on: A-431; assay: Antiproliferative activity against human A-431 cells assessed as reduction in cell proliferation measured after 72 hrs by celltiter-glo assay; format: functional, cell-based; conditions: A-431, 72 h; in short: as §4
[26] = tested on: Calu-6; assay: Antiproliferative activity against human Calu-6 cells assessed as reduction in cell proliferation measured after 72 hrs by celltiter-glo assay; format: functional, cell-based; conditions: Calu-6, 72 h; in short: as §4
[27] = tested on: NCI-H23; assay: Antiproliferative activity against human NCI-H23 cells assessed as reduction in cell proliferation measured after 72 hrs by celltiter-glo assay; format: functional, cell-based; conditions: NCI-H23, 72 h; in short: as §4
[28] = tested on: NCI-H292; assay: Induction of apoptosis in human NCI-H292 cells assessed as increase in caspase-3/7 activity up to 20 umol/L measured after 48 hrs by caspase-glo 3/7 assay; format: functional, cell-based; conditions: dose <= 20.0 µmol/L
In short: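 Caspase-3/7 activity was measured by Caspase-Glo 3/7 and expressed as fold over DMSO vehicle control. The experiment was done twice.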

[29] = tested on: NCI-H1299; assay: Antiproliferative activity against human NCI-H1299 cells assessed as reduction in cell proliferation measured after 72 hrs by celltiter-glo assay; format: functional, cell-based; conditions: NCI-H1299, 72 h; in short: as §4
[30] = tested on: Mus musculus; assay: In vivo inhibition of EGFR in human NCI-H292 cells xenografted mouse assessed as reduction in ERK phosphorylation at T202/Y204 residues at 50 mg/kg, po administered as single dose measured after 14 hrs by Western blot analysis; format: functional, organism-based
[31] = tested on: NCI-H292; assay: Antitumor activity against human NCI-H292 cells xenografted in CD-1 mouse assessed as tumor growth suppression at 50 mg/kg, po administered once daily for 5 days per week for 2 weeks and measured twice a week during compound dosing by caliper method; format: functional, organism-based
In short: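 Female CD1-nude mice carried s.c. NCI-H292 cells in Matrigel/PBS and were randomized at 0.2 cm³, n = 5. […] MK-2206 (30% Captisol) was given 2 h later at 120 mg/kg po on days 0, 2, 4, 7, 9, 11, or at 360 mg/kg on days 0 and 7. Control received vehicle. Caliper volume twice weekly.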

[32] = tested on: NCI-H358; assay: Antiproliferative activity against human NCI-H358 cells assessed as reduction in cell proliferation measured after 72 hrs by celltiter-glo assay; format: functional, cell-based; conditions: NCI-H358, 72 h; in short: as §4

Chain of RAC-alpha serine/threonine-protein kinase (Homo sapiens) (P31749 whole entry): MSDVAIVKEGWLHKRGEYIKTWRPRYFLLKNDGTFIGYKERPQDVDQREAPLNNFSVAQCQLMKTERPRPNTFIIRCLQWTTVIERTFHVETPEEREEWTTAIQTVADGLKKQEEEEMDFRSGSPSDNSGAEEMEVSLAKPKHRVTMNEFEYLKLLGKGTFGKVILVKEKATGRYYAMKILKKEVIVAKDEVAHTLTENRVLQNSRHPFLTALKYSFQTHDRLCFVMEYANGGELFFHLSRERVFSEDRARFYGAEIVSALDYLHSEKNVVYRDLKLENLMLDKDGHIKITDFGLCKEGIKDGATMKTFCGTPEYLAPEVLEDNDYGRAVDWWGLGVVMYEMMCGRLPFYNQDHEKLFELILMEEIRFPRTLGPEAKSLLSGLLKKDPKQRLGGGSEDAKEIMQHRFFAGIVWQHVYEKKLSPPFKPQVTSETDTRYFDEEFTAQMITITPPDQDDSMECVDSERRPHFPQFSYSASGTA

Activity [1]: Active
Activity [4]: Active
Activity [5]: inactive
Activity [6]: Active
Activity [7]: Active
Activity [8]: inactive
SMILES: Nc1ccn([C@@H]2O[C@H](CO)[C@@H](O)C2(F)F)c(=O)n1 [GEMCITABINE]
Activity [2]: Non-Toxic
Activity [3]: 7%

SMILES: CC(=O)O[C@@]12CO[C@@H]1C[C@H](O)[C@@]1(C)C(=O)[C@H](O)C3=C(C)[C@@H](OC(=O)[C@H](O)[C@@H](NC(=O)OC(C)(C)C)c4ccccc4)C[C@@](O)([C@@H](OC(=O)c4ccccc4)[C@H]21)C3(C)C [DOCETAXEL ANHYDROUS]
Activity [9]: Non-Toxic
Activity [10]: Active
Activity [11]: 4%

pIC50 [12]: < 5.00
pIC50 [17]: 5.26
pIC50 [18]: 5.35
pIC50 [20]: 7.52
SMILES: CS(=O)(=O)CCNCc1ccc(-c2ccc3ncnc(Nc4ccc(OCc5cccc(F)c5)c(Cl)c4)c3c2)o1 [LAPATINIB]
TGI [13]: Active
inhibition [14]: inactive
pIC50 [15]: 7.40
pIC50 [16]: 5.49
fold change (FC) [19]: ~2

SMILES: C#Cc1cccc(Nc2ncnc3cc(OCCOC)c(OCCOC)cc23)c1 [ERLOTINIB]
inhibition [21]: inactive
pIC50 [22]: 6.30
pIC50 [23]: 7.70
Activity [24]: Non-Toxic
pIC50 [25]: 5.72
pIC50 [26]: 4.45
pIC50 [27]: 4.97
Activity [28]: inactive
pIC50 [29]: 4.68
inhibition [30]: Active
Activity [31]: Active
pIC50 [32]: 5.36

From ChEMBL document CHEMBL5705892, “MK-2206, an allosteric Akt inhibitor, enhances antitumor efficacy by standard chemotherapeutic agents or molecular targeted drugs in vitro and in vivo” (Mol Cancer Ther, 2010)
